Data published in article PMC5701743 (Nature, 2017).
Where a chain is given by its changes, count along the chain named.

Legend:
Vrg4 = biological target: T1, Vrg4 (Saccharomyces cerevisiae, UniProt P40107); type: biochemical; details: internal substrate; 0.5 μM 3H-GMP outside
T1 sequence (P40107 1-337): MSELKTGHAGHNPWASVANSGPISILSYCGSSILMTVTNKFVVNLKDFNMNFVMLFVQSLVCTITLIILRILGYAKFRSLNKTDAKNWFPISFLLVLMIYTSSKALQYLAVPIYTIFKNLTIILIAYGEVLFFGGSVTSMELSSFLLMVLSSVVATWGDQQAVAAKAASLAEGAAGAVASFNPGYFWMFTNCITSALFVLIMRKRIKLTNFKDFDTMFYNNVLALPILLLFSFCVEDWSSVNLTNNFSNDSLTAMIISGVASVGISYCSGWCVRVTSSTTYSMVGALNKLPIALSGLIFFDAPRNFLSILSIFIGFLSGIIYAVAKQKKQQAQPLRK
Method in brief: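 Yeast Vrg4-GFP-His was galactose-induced, IMAC-purified in DDM, and then in DM reconstituted by dilution into yeast polar lipid vesicles at 80:1 lipid:protein and dialysed. Internal substrate was loaded by six freeze-thaw cycles and 0.4 μm extrusion. 4 μg protein was added to 50 μl of 20 mM Hepes pH 7.5, 50 mM KCl, 2 mM MgSO4 with 0.5 μM 3H-GMP. Samples were filtered, washed with cold water and scintillation-counted. ≥4 repeats, mean ± S.D.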

wild type Vrg4 = biological target: T2, wild type Vrg4 (Saccharomyces cerevisiae, UniProt P40107); test: Competition / IC50 of 3H-GMP uptake into wild type Vrg4 proteoliposomes; type: biochemical; details: competition assay, n=4
T2 sequence (P40107 1-337): T1 sequence (P40107 1-337)

Vrg4 Tyr114Phe (Y114F) = biological target: T3, Vrg4 Tyr114Phe (Y114F) (Saccharomyces cerevisiae, UniProt P40107, Y114F); test: IC50 curves, Vrg4 Tyr114Phe variant proteoliposomes; type: biochemical; details: Tyr114Phe versus wild type
T3 sequence (P40107 1-337 Y114F): T1 sequence (P40107 1-337) with Y114F
Method in brief: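 Wild-type or mutant Vrg4 was purified in DM and reconstituted at 80:1 lipid:protein into yeast polar lipid proteoliposomes. Reconstituted protein was matched by SDS-PAGE densitometry. Liposomes were substrate-loaded by freeze-thaw and extrusion. Uptake was started by adding 4 μg protein equivalent to 50 μl buffer (20 mM Hepes pH 7.5, 50 mM KCl, 2 mM MgSO4) with 0.5 μM 3H-GMP, then filtered and counted. IC50 from curves, mean of three independent experiments, s.d.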

[1] = biological target: GDP-mannose transporter Vrg4 (Saccharomyces cerevisiae) (UniProt P40107); test: crystal structure

Row | Compound | Competition of transport (recognition by the binding site) (wild type Vrg4) | further results
1 | Nc1ncnc2c1ncn2[C@@H]1O[C@H](COP(=O)(O)O)[C@@H](O)[C@H]1O [AMP, adenine monophosphate] | – | Transport driven by substance inside the liposome (Vrg4): poor transport
2 | Nc1ccn([C@@H]2O[C@H](COP(=O)(O)O)[C@@H](O)[C@H]2O)c(=O)n1 [CMP, cytosine monophosphate] | – | Transport driven by substance inside the liposome (Vrg4): no significant transport
3 | C[C@@H]1O[C@H](OP(=O)(O)OP(=O)(O)OC[C@H]2O[C@@H](n3cnc4c(=O)[nH]c(N)nc43)[C@H](O)[C@@H]2O)[C@@H](O)[C@H](O)[C@@H]1O [GDP-F, GDP-fucose] | can also compete | –
4 | Nc1nc2c(ncn2[C@@H]2O[C@H](COP(=O)(O)OP(=O)(O)O[C@H]3O[C@H](CO)[C@@H](O)[C@H](O)[C@@H]3O)[C@@H](O)[C@H]2O)c(=O)[nH]1 [GDP-M, GDP-mannose] | most effective competitors of transport | Affinity relative to wild type (Vrg4 Tyr114Phe (Y114F)): reduced the affinity
5 | Nc1nc2c(ncn2[C@@H]2O[C@H](COP(=O)(O)OP(=O)(O)O)[C@@H](O)[C@H]2O)c(=O)[nH]1 [GDP] | can also compete | –
6 | Nc1nc2c(ncn2[C@@H]2O[C@H](COP(=O)(O)O)[C@@H](O)[C@H]2O)c(=O)[nH]1 [GMP, guanine monophosphate] | most effective competitors of transport | Affinity relative to wild type (Vrg4 Tyr114Phe (Y114F)): reduced the affinity
7 | Nc1nc2c(ncn2[C@@H]2O[C@H](COP(=O)(O)OP(=O)(O)O[C@H]3O[C@H](CO)[C@@H](O)[C@H](O)[C@H]3O)[C@@H](O)[C@H]2O)c(=O)[nH]1 [GTP-G, GDP-glucose] | can also compete | –
8 | Nc1nc2c(ncn2[C@@H]2O[C@H](COP(=O)(O)OP(=O)(O)OP(=O)(O)O)[C@@H](O)[C@H]2O)c(=O)[nH]1 [GTP] | – | Transport driven by substance inside the liposome (Vrg4): cannot be driven
9 | O=P(O)(O)OP(=O)(O)O [Pyrophosphate] | cannot inhibit | –
10 | Nc1nc2c(ncn2[C@@H]2O[C@@H]3COP(=O)(O)O[C@H]3[C@H]2O)c(=O)[nH]1 [cyclic GMP] | very poorly recognised | –
11 | Nc1nc2c(ncn2[C@@H]2O[C@H](CO)[C@@H](O)[C@H]2O)c(=O)[nH]1 [guanosine] | very poorly recognised | –
12 | GDP-mannose transporter Vrg4 (from UniProt P40107 1-337) (natural protein) | – | stoichiometry N [1]: 2
